thrombin 1536: blocks human thrombin protease activity. P00734. alpha-thrombin, Boc-VPR-AMC fluorogenic substrate cleavage. inhibition, % at 5 µM. hit rate 0.26% among 220,000. AID 1046;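 active means inhibition at or above 40%; inactive means inhibition below 40%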;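 further: 0% = enzyme with no compound and 100% = wells without enzyme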
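Material: human alpha-thrombin protein. Incubation: reaction at ambient temperature. Technique: fluorescence of released AMC, ex 355 nm, em 460 nm. Control set: no-compound enzyme wells and no-enzyme blanks. Also added: Boc-VPR-AMC substrate, 15 µM final. Buffer or medium: pH 7.5 Tris (50 mM) with NaCl 150 mM, Tween 20 0.05%.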
hK5 inh: inhibitors of human kallikrein 5 | Q9Y337 | recombinant hK5, fluorogenic AMC substrate cleavage | inhibition, % at 5 µM | hit rate 0.59% among 210,000;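 active means inhibition of 40% or more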;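 further: 0% = enzyme controls without compound and 100% = no-enzyme blanks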
Target sequence (Q9Y337 67-293 limits assumed): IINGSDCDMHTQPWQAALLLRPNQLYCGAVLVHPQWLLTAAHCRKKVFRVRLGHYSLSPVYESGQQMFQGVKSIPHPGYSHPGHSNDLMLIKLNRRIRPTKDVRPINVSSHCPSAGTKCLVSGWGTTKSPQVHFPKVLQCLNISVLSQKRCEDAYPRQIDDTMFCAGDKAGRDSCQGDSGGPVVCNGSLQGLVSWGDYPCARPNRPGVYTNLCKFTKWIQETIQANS
FXIIa inh 1536: inhibitors of human coagulation factor XIIa. purified FXIIa, Boc-QGR-AMC fluorogenic substrate, 2 h. inhibition, % at 5 µM. hit rate 0.3% among 220,000. AID 800; in the data active means inhibition above about 40%;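 further: 0% = enzyme with no compound and 100% = blank without enzyme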
Furin inh: blocks human furin protease activity. P09958. purified furin, fluorogenic substrate cleavage. inhibition, % at 20 µM or 30 µM. hit rate 0.061% among 220,000. AID 463115; in the data active means inhibition above about 25%
FXIa inh 1536: inhibitors of human coagulation factor XIa. AID 798. P03951. purified FXIa, Boc-Glu-Ala-Arg-AMC fluorogenic substrate. inhibition, % at 5 µM. hit rate 0.14% among 220,000;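 active means inhibition of at least 40%; inactive means inhibition below 40%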;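 further: fluorescence of freed AMC excited at 355 nm; 0% = enzyme without compound and 100% = no enzyme blank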
PERK inhibitor: inhibitors of human PERK kinase. Q9NZJ5. CHO PERK-DD fusion, SEAP luminescence translation reporter. inhibition, % at 5.6 µM. hit rate 0.17% among 220,000. AID 1416;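 active means inhibition above the mean inhibition of all tested compounds plus 3 SD, set separately per screening campaign, cut at about 2.9% in these data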;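 further: PERK kinase domain activated by AP20187 dimerizer at 100 nM; 0% = DMSO with dimerizer and 100% = rapamycin at 8.4 µM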
Active calls of the source: *; . = not tested or not shown. An excerpt weighted towards active compounds, which were near 1.2% of everything screened.

SMILES	thrombin 1536	hK5 inh	FXIIa inh 1536	Furin inh	FXIa inh 1536	PERK inhibitor
Cc1ccc(NC(=O)C(=S)NCc2ccco2)cc1	-4	-8	-2	-22	-4	0
Cc1nnc(NC(=O)c2ccc(S(=O)(=O)C(F)F)cc2)s1	-3	6	6	-28	7	1
Cn1c(N)c(C(=O)Nc2ccc(-c3ccccc3)cc2)sc1=S	12	30	16	-9	-3	-1
COC(=O)c1c(C)nn(-c2ccccc2)c1-n1cccc1	41*	33	33	-8	14	0
CC(C)NC(=O)CSc1nc(-c2ccccc2)cs1	40*	21	26	-16	46*	0
CSCCC(NC(=O)c1ccccc1C)C(=O)O (stereo not given)	-4	5	6	-25	-1	0
COc1cccc(/C=N/NC(=O)C(=O)N2CCCC2)c1OC	-4	-4	16	11	-1	3.1*
CSc1nc(Sc2ccc(Cl)cc2)c2ccccc2n1	20	62*	15	-21	11	2.9*
Cn1c(Sc2ccc(C(F)(F)F)cc2[N+](=O)[O-])nnc1-c1ccccc1	25	51*	29	-13	16	-2
O=C(NNC(=O)C1CCCN(S(=O)(=O)c2ccc3ccccc3c2)C1)C1CC1 (stereo not given)	-7	-4	12	-14	-1	4.3*
CCOCC(=O)Nc1ccc([N+](=O)[O-])cc1C	1	-11	2	-20	11	2
O=C1CN=C(Nc2ccccc2Cl)N1c1ccccc1	-2	6	12	-7	-4	1
Cc1sc2nc(N)sc2c1C	-5	63*	10	-6	1	1
CC(C)(C)c1ccc(C(=O)Oc2ccccc2CCC(=O)O)cc1	-3	-1	2	-13	0	3.4*
Cc1ccc(C)c(S(=O)(=O)NCCCN2CCOCC2)c1	42*	33	24	-7	31	-1
COc1cc(S(=O)(=O)NCCCN2CCOCC2)ccc1Cl	-3	-8	11	-26	5	2.9*
Cc1nc(NCC2CCCO2)c2nnn(Cc3c(F)cccc3Cl)c2n1 (stereo not given)	-1	9	10	-4	3	-1
CCc1cccc(Oc2nn[nH]n2)c1	20	77*	16	-11	9	0
CN1CCN(C(CNS(=O)(=O)c2ccc(F)cc2)c2cccnc2)CC1 (stereo not given)	-2	2	1	-15	-3	1
CCCC(=O)N(CCN(Cc1ccccc1)C(=O)CCC)Cc1ccccc1	-7	7	8	-7	-5	0
O=C(Cn1ncc2c(=O)oc3ccccc3c21)Nc1nc2ccccc2s1	-4	0	-7	25*	-9	1
CCOC(=O)c1cc(-c2ccccc2)sc1NC(=O)CN1C(=O)NC(CC)(c2ccc(F)cc2)C1=O (stereo not given)	-2	-2	12	-8	-3	0
Cc1cc(C)cc(NC(=O)C(=S)NCc2ccccc2)c1	-4	.	6	-35	0	2.9*
COc1ccc(NC(=O)c2ccc(Oc3ncccn3)cc2)cc1	3	-21	-7	-17	-7	1
Cn1c(SCC(=O)NC2CCCC2)nnc1-c1ccc(S(=O)(=O)N2CCOCC2)cc1	45*	-14	-3	-20	-12	0
SMILES	thrombin 1536	hK5 inh	FXIIa inh 1536	Furin inh	FXIa inh 1536	PERK inhibitor
CCOC(=O)N1CCN(Cc2c(NC(=O)c3ccco3)sc(C)c2C)CC1	2	-15	2	-25	-28	0
COc1ccc(NC(=O)c2cccc(S(=O)(=O)Nc3ccc(Br)cc3)c2)cn1	28	40*	16	4	22	0
CC(=O)NN1C(=O)/C(=C\c2ccc(O)cc2)SC1=S	-4	3	14	-12	2	2
CCN(CC)S(=O)(=O)c1ccc(O)c(NS(=O)(=O)c2ccccc2F)c1	-1	-49	5	-11	4	0
O=C1N(Cc2cccc(Cl)c2)C[C@@H]2C[C@@H](c3ccc4nonc4c3)N3CCC[C@@]123	1	-8	4	-19	-6	-1
CCC(C)[C@@H](NC(=O)OC(C)(C)C)c1nnc(S(=O)(=O)Cc2cccc(C)c2)o1 (stereo not given in full)	51*	0	17	-12	31	0
CC1CCN(S(=O)(=O)c2ccc3ncn(CC(=O)N(C)Cc4ccccc4)c(=O)c3c2)CC1	-2	3	15	-22	2	0
Nc1c(C(=O)Nc2ccc(Cl)c(Cl)c2)sc2nc(-c3cccnc3)ccc12	4	48*	11	4	9	-1
CCOCCCNC(=O)c1cccs1	22	42*	22	-11	13	2
Cc1ccc2[nH]c(=O)c(CN(Cc3cccnc3)C(=O)c3ccncc3)cc2c1	-1	-14	18	-17	17	1
Cc1nnc(SCCn2c(Br)nc3c2c(=O)[nH]c(=O)n3C)s1	3	-8	9	-19	44*	0
COc1ccc(N(C(=O)c2ccco2)S(=O)(=O)c2cccc([N+](=O)[O-])c2)cc1	58*	-5	22	-26	20	0
C=CCNC(=O)COC(=O)c1cc(S(=O)(=O)N2CCCCC2)ccc1Cl	-1	14	10	-19	20	1
CCN1CCS/C1=C/C=C/C1=[N+](CC)CCS1	-4	-12	16	38*	9	2
O=C(CSc1nnc(-c2ccccn2)n1Cc1ccccc1)N1CCOCC1	-2	1	5	-10	-1	2
CC(=O)Nc1ccc(NC(=O)CCn2c(=S)oc3ccccc32)cc1	28	19	49*	-20	26	0
O=C(NCCO)/C(=C\c1ccc(Br)cc1)NC(=O)c1cccs1	-2	-6	10	-17	3	1
Cc1cc(=O)[nH]c(SCC(=O)Nc2ccc3c(c2)OCCO3)n1	-4	-2	5	-22	1	3.3*
CN(C)n1cnc2ccsc2c1=O	-3	-14	-1	-15	-8	2
COc1ccc(C(=O)NC(C)c2nnc(SCC(=O)Nc3nc(C)cs3)n2C)cc1 (stereo not given)	-7	-12	40	-10	14	1
O=C(Cn1cncn1)c1ccccc1	-4	-1	10	-12	0	2
O=C(/C=C/c1ccccc1)N1CCC[C@H]1CO	1	-4	10	-26	3	1
CCC(=O)N1c2ccccc2NC2=C(C(=O)CCC2)C1c1ccc(N(C)C)cc1 (stereo not given)	14	43*	9	-10	5	1
CCCC1(c2ccccc2)NC(=O)N(CC(=O)Nc2cc(S(=O)(=O)N3CCOCC3)ccc2Cl)C1=O (stereo not given)	.	-5	0	-27	-1	0
COc1cccc2cc(C(=O)N3CCC(C)CC3)c(=O)oc12	0	-5	14	-8	5	0
CC(C)(CC(=O)O)CC(=O)Nc1ccc(Oc2ccc(C(C)(C)C)cc2)nc1	-5	0	8	-15	2	2
